Experimental data from different studies.
Lines come from different studies, so protocols differ.
Target: Carbonic anhydrase 1 (CA1, Homo sapiens, UniProt P00915)
Observed: enzyme activity
Mode: inhibitor

SMILES	assay	quantity	value
CC(C)c1cc2c(c(O)c1O)[C@@]13CCCC(C)(C)[C@@H]1C[C@@H]2OC3=O		IC50	2.4 nM
NC(=S)N/N=C1/c2ccccc2[C@@H]2[C@H]1[C@@H](c1ccsc1)[C@H](C(=O)c1ccsc1)[C@H]2c1ccsc1 (racemic)	absorbance	IC50	452 nM
Cc1c(Cl)c(=O)oc2cc(OCCCC[Se]C#N)ccc12	stopped-flow	Ki	> 100000 nM
Cc1ccc([C@H]2[C@H](C(=O)c3cccs3)[C@@H](c3cccs3)[C@@H]3c4ccccc4/C(=N/NC(N)=S)[C@@H]32)cc1 (racemic)	absorbance	IC50	1670 nM
CCOP1(=O)CC=Cc2cc(N)ccc2O1 (stereo not drawn)	stopped-flow	Ki	> 10000 nM
CC(C)c1cc2c(c(O)c1O)[C@@]13CCCC(C)(C)[C@@H]1[C@@H](O)[C@@H]2OC3=O		Ki	1.28 nM
Cc1cc(=O)oc2cc(OCCCC[Se]C#N)ccc12	stopped-flow	Ki	> 100000 nM
NC(=S)N/N=C1/c2ccccc2[C@@H]2[C@H]1[C@@H](c1ccc(F)cc1)[C@H](C(=O)c1ccc(F)cc1)[C@H]2c1ccc(F)cc1 (racemic)	absorbance	IC50	293 nM
O=C(Nc1ccc(Cl)cc1)Nc1ccc2c(c1)C=CCP(=O)(O)O2	stopped-flow	Ki	> 10000 nM
NC(=S)N/N=C1/c2ccccc2[C@@H]2[C@H]1[C@@H](c1ccc(C(F)(F)F)cc1)[C@H](C(=O)c1ccc(C(F)(F)F)cc1)[C@H]2c1ccc(C(F)(F)F)cc1 (racemic)	absorbance	IC50	570 nM
CC(C)c1cc2c(c(O)c1O)[C@@]1(C(=O)O)CCCC(C)(C)[C@@H]1CC2		Ki	5.98 nM
O=C(Nc1ccc2c(c1)C=CCP(=O)(O)O2)c1ccc(F)cc1	stopped-flow	Ki	> 10000 nM
CC(C)c1cc2c(c(O)c1O)[C@@]13CCCC(C)(C)[C@@H]1[C@H](OC3=O)[C@H]2O		IC50	0.21 nM
O=C(Nc1ccc2c(c1)C=CCP(=O)(O)O2)c1ccccc1I	stopped-flow	Ki	> 10000 nM
Cc1ccc([C@@H]2[C@@H](C(=O)c3cccs3)[C@H](c3ccco3)[C@H]3/C(=N\NC(N)=S)c4ccccc4[C@H]32)cc1 (racemic)	absorbance	IC50	413 nM
